What was measured:
[1] = tested on: Rattus norvegicus; test: Biodistribution of [18F]AFP in rat blood at 10 min postinjection in vivo; format: ADME, organism-based
[2] = tested on: Rattus norvegicus; test: Biodistribution of [18F]AFP in rat frontal cortex at 90 min postinjection in vivo; format: ADME, organism-based; settings: 1.5 h
[3] = tested on: Rattus norvegicus; test: Biodistribution of [18F]AFP in rat blood at 60 min postinjection in vivo; format: ADME, organism-based; settings: 1 h
[4] = tested on: Rattus norvegicus; test: Biodistribution of [18F]AFP in rat cerebellum at 90 min postinjection in vivo; format: ADME, organism-based; settings: 1.5 h
[5] = tested on: Rattus norvegicus; test: Biodistribution of [18F]AFP in rat striatum at 10 min postinjection in vivo; format: ADME, organism-based
[6] = tested on: Rattus norvegicus; test: Biodistribution of [18F]AFP in rat hippocampus at 90 min postinjection in vivo; format: ADME, organism-based; settings: 1.5 h
[7] = tested on: Rattus norvegicus; test: Biodistribution of [18F]-AFP in rat hippocampus at 60 min postinjection in vivo; format: ADME, organism-based; settings: 1 h
In short: (§1)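 Male Sprague-Dawley rats, three per time point, received the F-18 radioligand in saline (~20 µCi per rat at injection) by tail vein. Under CO2 anesthesia they were decapitated at 10, 30, 60, 90 or 120 min. Blood and dissected brain regions were weighed and gamma counted. Activity was decay-corrected, and injected dose was corrected for tail residual activity. Uptake was expressed as %ID/g versus injectate standards, mean ± SD.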

[8] = tested on: Rattus norvegicus; test: Biodistribution of [18F]AFP in rat hypothalamus at 120 min postinjection in vivo; format: ADME, organism-based; settings: 2 h
[9] = species: Rattus norvegicus; test: Specific binding of [18F]AFA in thalamus of rat pretreated with compound 7f; n=3; format: functional
[10] = tested on: Rattus norvegicus; test: Biodistribution of [18F]AFP in rat hypothalamus at 10 min postinjection in vivo; format: ADME, organism-based
[11] = tested on: Rattus norvegicus; test: Biodistribution of [18F]AFP in rat blood at 90 min postinjection in vivo; format: ADME, organism-based; settings: 1.5 h
[12] = species: Rattus norvegicus; test: Specific binding of [18F]AFA in striatum of rat pretreated with compound 7f; n=3; format: functional
[13] = species: Rattus norvegicus; test: Specific binding of [18F]AFA in hypothalamus of rat pretreated with compound 7f; n=3; format: functional
[14] = tested on: Rattus norvegicus; test: Biodistribution of [18F]-AFP in rat blood at 120 min postinjection in vivo; format: ADME, organism-based; settings: 2 h; in short: as §1
[15] = tested on: Rattus norvegicus; test: Biodistribution of [18F]AFP in rat cerebellum at 120 min postinjection in vivo; format: ADME, organism-based; settings: 2 h
[16] = tested on: Rattus norvegicus; test: Biodistribution of [18F]AFP in rat thalamus at 120 min postinjection in vivo; format: ADME, organism-based; settings: 2 h
[17] = tested on: Rattus norvegicus; test: Biodistribution of [18F]-AFP in rat cerebellum at 10 min postinjection in vivo; format: ADME, organism-based; in short: as §1
[18] = tested on: Rattus norvegicus; test: Biodistribution of [18F]-AFP in rat frontal cortex at 30 min postinjection in vivo; format: ADME, organism-based; settings: 0.5 h; in short: as §1
[19] = tested on: Rattus norvegicus; test: Biodistribution of [18F]AFP in rat thalamus at 30 min postinjection in vivo; format: ADME, organism-based; settings: 0.5 h
[20] = species: Rattus norvegicus; test: Specific binding of [18F]AFA in hippocampus of rat pretreated with compound 7f; n=3; format: functional
[21] = tested on: Rattus norvegicus; test: Biodistribution of [18F]AFP in rat thalamus at 10 min postinjection in vivo; format: ADME, organism-based
[22] = tested on: Rattus norvegicus; test: Biodistribution of [18F]AFP in rat cerebellum at 60 min postinjection in vivo; format: ADME, organism-based; settings: 1 h
[23] = tested on: Rattus norvegicus; test: Biodistribution of [18F]AFP in rat thalamus at 90 min postinjection in vivo; format: ADME, organism-based; settings: 1.5 h
[24] = tested on: Rattus norvegicus; test: Biodistribution of [18F]AFP in rat frontal cortex at 10 min postinjection in vivo; format: ADME, organism-based
[25] = tested on: Rattus norvegicus; test: Biodistribution of [18F]-AFP in rat cerebellum at 30 min postinjection in vivo; format: ADME, organism-based; settings: 0.5 h; in short: as §1
[26] = tested on: Rattus norvegicus; test: Biodistribution of [18F]-AFP in rat frontal cortex at 60 min postinjection in vivo; format: ADME, organism-based; settings: 1 h; in short: as §1
[27] = tested on: Rattus norvegicus; test: Biodistribution of [18F]AFP in rat blood at 30 min postinjection in vivo; format: ADME, organism-based; settings: 0.5 h
[28] = tested on: Rattus norvegicus; test: Biodistribution of [18F]AFP in rat hippocampus at 120 min postinjection in vivo; format: ADME, organism-based; settings: 2 h
[29] = tested on: Rattus norvegicus; test: Biodistribution of [18F]-AFP in rat hippocampus at 10 min postinjection in vivo; format: ADME, organism-based; in short: as §1
[30] = tested on: Rattus norvegicus; test: Biodistribution of [18F]AFP in rat hippocampus at 30 min postinjection in vivo; format: ADME, organism-based; settings: 0.5 h
[31] = tested on: Rattus norvegicus; test: Biodistribution of [18F]AFP in rat striatum at 30 min postinjection in vivo; format: ADME, organism-based; settings: 0.5 h
[32] = tested on: Rattus norvegicus; test: Biodistribution of [18F]AFP in rat hypothalamus at 90 min postinjection in vivo; format: ADME, organism-based; settings: 1.5 h
[33] = tested on: Rattus norvegicus; test: Biodistribution of [18F]AFP in rat thalamus at 60 min postinjection in vivo; format: ADME, organism-based; settings: 1 h
[34] = tested on: Rattus norvegicus; test: Biodistribution of [18F]AFP in rat striatum at 90 min postinjection in vivo; format: ADME, organism-based; settings: 1.5 h
[35] = tested on: Rattus norvegicus; test: Biodistribution of [18F]AFP in rat striatum at 120 min postinjection in vivo; format: ADME, organism-based; settings: 2 h
[36] = tested on: Rattus norvegicus; test: Biodistribution of [18F]AFP in rat frontal cortex at 120 min postinjection in vivo; format: ADME, organism-based; settings: 2 h
[37] = tested on: Rattus norvegicus; test: Biodistribution of [18F]AFP in rat hypothalamus at 30 min postinjection in vivo; format: ADME, organism-based; settings: 0.5 h
[38] = species: Rattus norvegicus; test: Specific binding of [18F]-AFA in frontal cortex of rat pretreated with compound 7f; n=3; format: functional
[39] = tested on: Rattus norvegicus; test: Biodistribution of [18F]AFP in rat hypothalamus at 60 min postinjection in vivo; format: ADME, organism-based; settings: 1 h
[40] = tested on: Rattus norvegicus; test: Biodistribution of [18F]AFP in rat striatum 60 min postinjection in vivo; format: ADME, organism-based; settings: 1 h

CN(C)Cc1ccccc1Sc1ccc(CCC[18F])cc1N
Biodistribution [1]: 0.18 %ID/g | Biodistribution [2]: 0.05 %ID/g | Biodistribution [3]: 0.14 %ID/g | Biodistribution [4]: 0.03 %ID/g | Biodistribution [5]: 0.41 %ID/g | Biodistribution [6]: 0.07 %ID/g | Biodistribution [7]: 0.13 %ID/g | Biodistribution [8]: 0.1 %ID/g | Specific binding [9]: 0.35 %ID/g | Biodistribution [10]: 0.42 %ID/g | Biodistribution [11]: 0.08 %ID/g | Specific binding [12]: 0.07 %ID/g | Specific binding [13]: 0.26 %ID/g | Biodistribution [14]: 0.04 %ID/g | Biodistribution [15]: 0.03 %ID/g | Biodistribution [16]: 0.1 %ID/g | Biodistribution [17]: 0.31 %ID/g | Biodistribution [18]: 0.21 %ID/g | Biodistribution [19]: 0.28 %ID/g | Specific binding [20]: 0.03 %ID/g | Biodistribution [21]: 0.44 %ID/g | Biodistribution [22]: 0.07 %ID/g | Biodistribution [23]: 0.1 %ID/g | Biodistribution [24]: 0.47 %ID/g | Biodistribution [25]: 0.14 %ID/g | Biodistribution [26]: 0.12 %ID/g | Biodistribution [27]: 0.15 %ID/g | Biodistribution [28]: 0.08 %ID/g | Biodistribution [29]: 0.36 %ID/g | Biodistribution [30]: 0.19 %ID/g | Biodistribution [31]: 0.21 %ID/g | Biodistribution [32]: 0.1 %ID/g | Biodistribution [33]: 0.16 %ID/g | Biodistribution [34]: 0.08 %ID/g | Biodistribution [35]: 0.08 %ID/g | Biodistribution [36]: 0.08 %ID/g | Biodistribution [37]: 0.21 %ID/g | Specific binding [38]: 0.05 %ID/g | Biodistribution [39]: 0.13 %ID/g | Biodistribution [40]: 0.11 %ID/g

Source: ChEMBL document CHEMBL1145212, “Fluorinated diaryl sulfides as serotonin transporter ligands: synthesis, structure-activity relationship study, and in vivo evaluation of fluorine-18-labeled compounds as PET imaging agents” (J Med Chem, 2005)
